Where only a bound is given, the exact number is not on record here.

The IC50 is the concentration needed to halve the response being measured. Higher therefore signals weaker potency.

Experiment [1] concerns the target T1, 3-oxo-5-alpha-steroid 4-dehydrogenase 2 (Homo sapiens, UniProt P31213).
T1 sequence (P31213 whole entry): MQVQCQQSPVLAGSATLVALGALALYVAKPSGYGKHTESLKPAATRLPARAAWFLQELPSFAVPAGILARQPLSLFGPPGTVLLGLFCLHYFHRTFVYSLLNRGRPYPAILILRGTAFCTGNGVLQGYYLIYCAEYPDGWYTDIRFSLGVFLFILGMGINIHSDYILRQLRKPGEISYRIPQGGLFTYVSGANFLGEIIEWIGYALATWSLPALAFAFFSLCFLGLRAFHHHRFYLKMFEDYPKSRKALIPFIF
Description: In vitro inhibition of human steroid 5-alpha-reductase type 2 in SW-13-transfected cells. The class given is cell-based. In short, it runs like this:
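Homogenate of SW-13 cells transfected with human type II 5α-reductase cDNA; 5 nM [3H]androstenedione, 500 μM NADPH, 50 mM Tris HCl pH 7.5 with 20% glycerol, 1 mM EDTA; 60 min, 37 °C. Ether extraction with steroid carriers, TLC, radioactivity counted; androstanedione formed as % of control.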

The target of experiment [2] is T2, 3-oxo-5-alpha-steroid 4-dehydrogenase 1 (Homo sapiens, UniProt P18405).
T2 sequence (P18405 whole entry): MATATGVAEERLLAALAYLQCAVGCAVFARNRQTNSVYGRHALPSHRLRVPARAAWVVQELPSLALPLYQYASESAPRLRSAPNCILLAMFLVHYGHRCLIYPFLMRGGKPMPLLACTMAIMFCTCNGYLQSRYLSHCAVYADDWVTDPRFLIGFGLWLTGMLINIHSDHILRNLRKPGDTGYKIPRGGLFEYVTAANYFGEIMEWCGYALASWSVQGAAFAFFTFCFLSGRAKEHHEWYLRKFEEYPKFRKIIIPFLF
The experiment can be described thus: In vitro inhibition of human steroid 5-alpha-reductase type I in Du-145 cells. The class given is cell-based. Put shortly: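 Intact DU-145 cells (passages 60–90), 100000 cells/well, adhered 24 h; compounds in ethanol diluted in DMEM/2% charcoal-adsorbed FBS with 5 nM [3H]androstenedione, 24 h at 37 °C, 5% CO2. Ether extraction, TLC, radioactivity; androstanedione, androsterone, epiandrosterone formed as % of control.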

`CCCCCCN(C=O)[C@H]1CCC2C3CC[C@H]4N(C)C(=O)CC[C@]4(C)C3CC[C@@]21C` (stereo partly specified): the IC50 in experiment [1] is more than 100 nM; in experiment [2], 7.25 nM. For `CC(C)C(=O)N(c1ccccc1)[C@H]1CCC2C3CC[C@H]4N(C)C(=O)CC[C@]4(C)C3CC[C@@]21C` (stereo partly specified) the same measures were 582 nM and 10.5 nM.

As for `CCCCCN(C=O)[C@H]1CCC2C3CC[C@H]4N(C)C(=O)CC[C@]4(C)C3CC[C@@]21C` (stereo partly specified), the IC50 is more than 100 nM in experiment [1] and 0.91 nM in experiment [2]. On the same counts, the results for `CN(C=O)[C@H]1CCC2C3CC[C@H]4NC(=O)C=C[C@]4(C)C3CC[C@@]21C` (stereo partly specified) are more than 1000 nM and 207 nM. For `CCCCCN(C(=O)c1ccccc1)[C@H]1CCC2C3CC[C@H]4N(C)C(=O)CC[C@]4(C)C3CC[C@@]21C` (stereo partly specified) the same measures were more than 100 nM and 3.22 nM.

Compound `CN1C(=O)CC[C@]2(C)C3CC[C@@]4(C)C(CC[C@@H]4N(C=O)C4CCCCC4)C3CC[C@@H]12` (stereo partly specified) returned an IC50 in experiment [1] of more than 100 nM. Consider `CCN(CC)C(=O)[C@H]1CC[C@H]2[C@@H]3CC[C@H]4N(C)C(=O)CC[C@]4(C)[C@H]3CC[C@]12C`, for which the IC50 stood at 7.48 nM in experiment [1] and 4.14 nM in experiment [2]. On the same counts, the results for `CN(C=O)[C@H]1CCC2C3CC[C@H]4N(C)C(=O)C=C[C@]4(C)C3CC[C@@]21C` (stereo partly specified) are more than 1000 nM and 124 nM. In the case of `CN1C(=O)CC[C@]2(C)C3CC[C@@]4(C)C(CC[C@@H]4N(C(=O)c4ccccc4)c4ccccc4)C3CC[C@@H]12` (stereo partly specified), the IC50 is 3.75 nM in experiment [1] and 2.93 nM in experiment [2]. For `CCCCCCCCN(C=O)[C@H]1CCC2C3CC[C@H]4N(C)C(=O)CC[C@]4(C)C3CC[C@@]21C` (stereo partly specified) the same measures were 18.4 nM and 16.9 nM.

`COc1ccc(N(C(=O)C(C)C)[C@H]2CCC3C4CC[C@H]5N(C)C(=O)CC[C@]5(C)C4CC[C@@]32C)cc1` (stereo partly specified): the IC50 was more than 100 nM in experiment [1] and 5.44 nM in experiment [2]. On the same counts, the results for `CC(C)CCN(C=O)[C@H]1CCC2C3CC[C@H]4N(C)C(=O)CC[C@]4(C)C3CC[C@@]21C` (stereo partly specified) are more than 100 nM and 2.19 nM.

`CN1C(=O)CC[C@]2(C)C3CC[C@@]4(C)C(CC[C@@H]4N(C=O)C4CC4)C3CC[C@@H]12` (stereo partly specified) came in with an IC50 in experiment [1] of more than 100 nM.

With `CC(C)C(=O)N(c1ccc([N+](=O)[O-])c(C(F)(F)F)c1)[C@H]1CCC2C3CC[C@H]4N(C)C(=O)CC[C@]4(C)C3CC[C@@]21C` (stereo partly specified), the IC50 in experiment [1] is more than 1000 nM; in experiment [2], 59.8 nM. In experiment [1], `CCC(CC)N(C=O)[C@H]1CCC2C3CC[C@H]4N(C)C(=O)CC[C@]4(C)C3CC[C@@]21C` (stereo partly specified) displayed an IC50 of more than 100 nM. As to `CCCCCN(C(=O)CCC)[C@H]1CCC2C3CC[C@H]4N(C)C(=O)CC[C@]4(C)C3CC[C@@]21C` (stereo partly specified), the IC50 was more than 100 nM in experiment [1] and 3.31 nM in experiment [2].

For the compound `CN1C(=O)CC[C@]2(C)C3CC[C@@]4(C)C(CC[C@@H]4N(C=O)Cc4ccccc4)C3CC[C@@H]12` (stereo partly specified), the IC50 in experiment [1] was more than 100 nM; in experiment [2] it was 5.63 nM. For `CN1C(=O)CC[C@@]2(C)C1=CCC1C2CC[C@@]2(C)C1CC[C@@H]2N(C)C=O` (stereo partly specified) the same measures were more than 1000 nM and 1900 nM. In the case of `CCCCN(C=O)[C@H]1CCC2C3CC[C@H]4N(C)C(=O)CC[C@]4(C)C3CC[C@@]21C` (stereo partly specified), the half-inhibitory concentration (IC50) in experiment [1] is more than 100 nM; in experiment [2] it was 3.05 nM.

Turning to `CC(C)C(=O)N(c1ccc([N+](=O)[O-])cc1)[C@H]1CCC2C3CC[C@H]4N(C)C(=O)CC[C@]4(C)C3CC[C@@]21C` (stereo partly specified), the IC50 in experiment [1] is more than 1000 nM; in experiment [2] it was 32.8 nM. On the same counts, the results for `CCCCCN(C(=O)CC)[C@H]1CCC2C3CC[C@H]4N(C)C(=O)CC[C@]4(C)C3CC[C@@]21C` (stereo partly specified) are more than 100 nM and 4.56 nM. On the same counts, the results for `CC(C)(C)NC(=O)[C@H]1CC[C@H]2[C@@H]3CC[C@H]4NC(=O)C=C[C@]4(C)[C@H]3CC[C@]12C` [FINASTERIDE] are 4.53 nM and 26.3 nM. On the same counts, the results for `CCCN(C=O)[C@H]1CCC2C3CC[C@H]4N(C)C(=O)CC[C@]4(C)C3CC[C@@]21C` (stereo partly specified) are more than 100 nM and 5.08 nM. Compound `CN(C=O)[C@H]1CCC2C3CC[C@H]4N(C)C(=O)CC[C@]4(C)C3CC[C@@]21C` (stereo partly specified) yielded an IC50 in experiment [1] of 1000 nM. Turning to `CC(C)CN(C=O)[C@H]1CCC2C3CC[C@H]4N(C)C(=O)CC[C@]4(C)C3CC[C@@]21C` (stereo partly specified), the IC50 in experiment [1] was more than 100 nM; in experiment [2] it was 7.31 nM. For `CCCCCN(C(=O)CCCCBr)[C@H]1CCC2C3CC[C@H]4N(C)C(=O)CC[C@]4(C)C3CC[C@@]21C` (stereo partly specified) the same measures were 1000 nM and 2.42 nM. Turning to `CN1C(=O)CC[C@]2(C)C3CC[C@@]4(C)C(CC[C@@H]4N(C=O)CCC(C)(C)C)C3CC[C@@H]12` (stereo partly specified), the IC50 in experiment [1] is more than 100 nM; in experiment [2] it was 2.35 nM. As to `CCCCCCCN(C=O)[C@H]1CCC2C3CC[C@H]4N(C)C(=O)CC[C@]4(C)C3CC[C@@]21C` (stereo partly specified), the figures for the IC50 in experiment [1] and in experiment [2] were 14 nM and 9.57 nM, respectively.

In experiment [1], `CCCCN(C(C)=O)[C@H]1CCC2C3CC[C@H]4N(C)C(=O)CC[C@]4(C)C3CC[C@@]21C` (stereo partly specified) yielded an IC50 of more than 100 nM. Take `CC(C)N(C=O)[C@H]1CCC2C3CC[C@H]4N(C)C(=O)CC[C@]4(C)C3CC[C@@]21C` (stereo partly specified): the IC50 in experiment [1] was more than 100 nM; in experiment [2], 9.53 nM. Turning to `COc1ccc(N(C(=O)c2ccccc2)[C@H]2CCC3C4CC[C@H]5N(C)C(=O)CC[C@]5(C)C4CC[C@@]32C)cc1` (stereo partly specified), the IC50 is more than 1000 nM in experiment [1] and 2.11 nM in experiment [2].

`CN(C=O)[C@H]1CCC2C3CC[C@H]4NC(=O)CC[C@]4(C)C3CC[C@@]21C` (stereo partly specified): the IC50 in experiment [1] was more than 1000 nM; in experiment [2], 3700 nM. On the same counts, the results for `CCCCCN(C(=O)CCCC)[C@H]1CCC2C3CC[C@H]4N(C)C(=O)CC[C@]4(C)C3CC[C@@]21C` (stereo partly specified) are more than 100 nM and 1.77 nM.

The values are drawn from ChEMBL document CHEMBL1128284, “Synthesis and in vitro activity of 17 beta-(N-alkyl/arylformamido)- and 17 beta-[(N-alkyl/aryl)alkyl/arylamido]-4-methyl-4-aza-3-oxo-5 alpha-androstan-3-ones as inhibitors of human 5 alpha-reductases and antagonists of the androgen receptor” (J Med Chem, 1995).
